Results: ChEMBL document CHEMBL4376875, “Synthesis and Biological Evaluation of B-Cell Lymphoma 6 Inhibitors of N-Phenyl-4-pyrimidinamine Derivatives Bearing Potent Activities against Tumor Growth” (J Med Chem, 2020)
Active and inactive are the calls of the source. The calls are words filed in the database; no cut-off is given here.

Tests used:
SUD4 [1] = test: Induction of apoptosis in human SUDHL4 cells assessed as early apoptotic cells at 2.5 uM incubated for 48 hrs by annexin V-FITC and propidium iodide staining based flow cytometry analysis (reference value: 2.62%); format: functional
SUD4 [2] = test: Antiproliferative activity against human SUDHL4 cells assessed as reduction in cell viability incubated for 72 hrs by CCK8 assay; conditions: SU-DHL-4, 72 h
Toledo [3] = test: Effect on p53 mRNA expression in BCL6-negative human Toledo cells at 1.25 to 5 uM incubated for 24 hrs by RT-PCR analysis; format: functional, cell-based
Method in brief: (§1)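 Toledo cells (BCL6-independent) were exposed to 1.25, 2.50 or 5.00 μM for 24 h, then mRNA was collected. Target-gene transcripts were quantified by real-time quantitative PCR against vehicle control.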

Toledo [4] = test: Effect on ATR mRNA expression in BCL6-negative human Toledo cells at 1.25 to 5 uM incubated for 24 hrs by RT-PCR analysis; format: functional, cell-based; method in brief: as §1
[5] = Toxicity in SCID mouse xenografted with human SUDHL4 cells assessed as adverse effect on lungs morphology at 5 to 10 mg/kg, iv administered 3 days once for 15 days by H and E staining analysis; format: organism-based; conditions: in vivo
Method in brief: (§2)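 Male SCID mice, 6 weeks old, received 1 × 10⁷ SUDHL4 cells s.c. At about 100 mm³, mice were randomized (n = 7) to vehicle (20% 2-hydroxypropyl-β-cyclodextrin) or 5 or 10 mg/kg every 3 days i.v. for 15 days. Body weight and caliper volume (L × W² × 0.52) were recorded every 3 days. At sacrifice, tissues were fixed in 4% paraformaldehyde and paraffin-embedded for H&E or Ki67 IHC. Tumor mRNA was assayed by qPCR.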

Mus musculus [6] = organism: Mus musculus; conditions: C57BL/6, 10 mg/kg
OCI-Ly7 = test: Antiproliferative activity against human OCI-LY7 cells assessed as reduction in cell viability incubated for 72 hrs by CCK8 assay; conditions: OCI-Ly7, 72 h
SUD4 [7] = test: Antiproliferative activity against human SUDHL4 cells assessed as living cells and S phase cells at 0.625 uM incubated for 48 hrs by Edu based flow cytometry analysis (reference value: 48.3%)
L02 = test: Cytotoxicity against human LO2 cells assessed as reduction in cell viability incubated for 72 hrs by CCK8 assay; conditions: L02, 72 h
[8] = Metabolic stability in human liver microsomes assessed as compound remaining measured after 60 mins; format: ADME, Microsome; conditions: read-out: Stability
DOHH-2 = test: Antiproliferative activity against human DOHH2 cells assessed as reduction in cell viability incubated for 72 hrs by CCK8 assay; conditions: DOHH-2, 72 h
Toledo [9] = test: Antiproliferative activity against BCL6-negative human Toledo cells assessed as reduction in cell viability incubated for 72 hrs by CCK8 assay
Farage [10] = test: Antiproliferative activity against human Farage cells assessed as reduction in cell viability incubated for 72 hrs by CCK8 assay
SUD4 [11] = test: Induction of apoptosis in human SUDHL4 cells assessed as late apoptotic cells at 0.625 uM incubated for 48 hrs by annexin V-FITC and propidium iodide staining based flow cytometry analysis (reference value: 1.39%); format: functional
Mus musculus [12] = test: In vivo inhibition of GC formation in NP-CGG immunized C57BL/6 mouse assessed as splenic GC B cells (GL7+FAS+B220+) at 10 mg/kg, iv administered 3 days once for 12 days starting from 2 days after NP-CGG addition by flow cytometry (reference value: 1.97%); format: functional; design: scale not given: the % may be the effect or the level left
SUD4 [13] = test: Antiproliferative activity against human SUDHL4 cells assessed as reduction in living cells incubated for 48 hrs by Edu based flow cytometry analysis; format: functional, cell-based
Method in brief: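 SUDHL4 cells were treated for 48 h, then pulsed with 10 μM EdU for 2 h, fixed, permeabilized and stained with EdU/Alexa Fluor Azide 488 for 30 min. Living and S-phase cells were counted by flow cytometry. Triplicate.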

[14] = Metabolic stability in human liver assessed as intrinsic clearance; format: ADME, tissue-based; conditions: read-out: CLH
Method in brief: (§3)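 Incubation with human liver microsomes. Intrinsic clearance was scaled to liver using 45 mg microsomal protein per g liver and 20 g liver per kg body weight. Half-life was also determined.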

NCM460 = test: Cytotoxicity against human NCM460 cells assessed as reduction in cell viability incubated for 72 hrs by CCK8 assay; conditions: NCM460, 72 h
[15] = Metabolic stability in human liver microsomes assessed as intrinsic clearance per mg of protein; format: ADME, Microsome; conditions: read-out: CLH; method in brief: as §3
Mus musculus [16] = test: In vivo inhibition of GC formation in NP-CGG immunized C57BL/6 mouse assessed as proportion of Tfh cells (CXCR5+PD1+CD4+) at 10 mg/kg, iv administered 3 days once for 12 days starting from 2 days after NP-CGG addition by flow cytometry analysis (reference value: 2.25%); format: functional; design: scale not given: the % may be the effect or the level left
Farage [17] = conditions: Homo sapiens, 0.25 to 2 uM
Mus musculus [18] = organism: Mus musculus; conditions: C57BL/6, 10 mg/kg; remark: listed apart in the source
Toledo [19] = test: Effect on CD80 mRNA expression in BCL6-negative human Toledo cells at 1.25 to 5 uM incubated for 24 hrs by RT-PCR analysis; format: functional, cell-based; method in brief: as §1
Mus musculus [20] = organism: Mus musculus; conditions: C57BL/6, 10 mg/kg; remark: listed apart in the source
[21] = Cytotoxicity against HAF cells assessed as reduction in cell viability incubated for 72 hrs by CCK8 assay; conditions: Homo sapiens
SUD4 [22] = test: Antitumor activity against human SUDHL4 cells xenografted in SCID mouse assessed as reduction in tumor volume at 5 mg/kg, iv administered 3 days once for 15 days and measured every 3 days by caliper analysis; format: functional, organism-based; method in brief: as §2
Toledo [23] = test: Effect on CDKN1A mRNA expression in BCL6-negative human Toledo cells at 1.25 to 5 uM incubated for 24 hrs by RT-PCR analysis; format: functional, cell-based; method in brief: as §1
[24] = Protein binding in human plasma; format: ADME, cell-free; conditions: read-out: PPB (converted)
Method in brief: (§4)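 Human plasma protein binding was measured by a contract laboratory.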

Toledo [25] = conditions: Homo sapiens, 0.25 to 2 uM
SUD4 [26] = test: Induction of apoptosis in human SUDHL4 cells assessed as early apoptotic cells at 0.625 uM incubated for 48 hrs by annexin V-FITC and propidium iodide staining based flow cytometry analysis (reference value: 2.62%); format: functional
[27] = Toxicity in SCID mouse xenografted with human SUDHL4 cells assessed as adverse effect on liver morphology at 5 to 10 mg/kg, iv administered 3 days once for 15 days by H and E staining analysis; format: organism-based; conditions: in vivo; method in brief: as §2
[28] = Protein binding in human plasma assessed as unbound fraction; format: ADME, cell-free; method in brief: as §4
Toledo [29] = test: Effect on CXCR4 mRNA expression in BCL6-negative human Toledo cells at 1.25 to 5 uM incubated for 24 hrs by RT-PCR analysis; format: functional, cell-based; method in brief: as §1
SUD4 [30] = test: Antitumor activity against human SUDHL4 cells xenografted in SCID mouse assessed as reduction in tumor growth at 5 mg/kg, iv administered 3 days once for 15 days and measured every 3 days; format: functional, organism-based; method in brief: as §2
SUD4 [31] = test: Antiproliferative activity against human SUDHL4 cells assessed as living cells and S phase cells at 2.5 uM incubated for 48 hrs by Edu based flow cytometry analysis (reference value: 48.3%)

With `COc1cc(Nc2nc(N3C[C@@H](C)N[C@@H](C)C3)ncc2F)ccc1NC(=O)c1ccc(C2=CCCC2)s1` the Activity (SUD4 [1]) was 5.91%, the IC50 (SUD4 [2]) was 920 nM and the Activity (Toledo [3]) was “inactive”. The Activity (Toledo [4]) was “inactive”, the Activity [5] was “Non-Toxic” and the inhibition (Mus musculus [6]) was “Active”. It also gave an IC50 (OCI-Ly7) of 1620 nM, an Activity (SUD4 [7]) of 27.3% and an IC50 (L02) of 13100 nM. For the same compound, the remaining at 1 h [8] was 102%, the IC50 (DOHH-2) was 1210 nM and the IC50 (Toledo [9]) was 3250 nM. For the same compound, the IC50 (Farage [10]) was 1260 nM, the Activity (SUD4 [11]) was 3.35% and the Activity (Mus musculus [12]) was 0.45%. The Activity (SUD4 [13]) was “Dose-dependent effect”, the CLint scaled [14] was under 38 mL/min/kg and the IC50 (NCM460) was 32400 nM. For the same compound, the microsomal CLint [15] was under 9.6 µL/min/mg, the Activity (Mus musculus [16]) was 0.99% and the inhibition (Farage [17]) was “inactive”. For the same compound, the inhibition (Mus musculus [18]) was “Active”, the Activity (Toledo [19]) was “inactive” and the inhibition (Mus musculus [20]) was “Active”. For the same compound, the IC50 [21] was 26400 nM, the Activity (SUD4 [22]) was “Active” and the Activity (Toledo [23]) was “inactive”. The fraction unbound [24] was 0.076, the inhibition (Toledo [25]) was “inactive” and the Activity (SUD4 [26]) was 3.42%. For the same compound, the Activity [27] was “Non-Toxic”, the fraction unbound [28] was 0.076 and the Activity (Toledo [29]) was “inactive”. For the same compound, the Activity (SUD4 [30]) was “Active” and the Activity (SUD4 [31]) was 6.6%.
